Source: PubChem (Broad Institute)
E-selectin induc = induces E-selectin expression in human endothelial cells | P16581 | HUVEC E-selectin immunofluorescence imaging; normalized: neutral wells 0, TNF-alpha wells 100 | activation, % at 7.58 µM | 260,000 compounds, 0.37% hits;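 active = mean E-selectin-positive cell signal at least 10% of the positive control, reached in at least 60% of replicates, without over 20% cell loss; inconclusive = no rule given, readout overlaps actives, possibly toxicity-flagged; inactive = the rest, including those meeting only one limit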
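Read-out: % PE-positive cells | Test system: HUVEC | Doses: One compound dose added by pin transfer | Buffer or medium: EGM-2 over gelatin coat | Signal: Immunofluorescence imaging | Benchmarks: TNF-alpha, DMSO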
DENV2 CPE = protects cells from dengue virus 2 cytopathic effect; DENV2-infected cells, cytopathic effect rescue, plate reader; CPE inhibition, % at 9.99 µM; 350,000 compounds, 1.7% hits; in the data active = CPE inhibition above about 20%, passing the limit was not always enough; inconclusive = no clear call, values can overlap the other calls; tested in BHK-21 cells
SIRT5 block = blocks human SIRT5 desuccinylation of peptide. AID 652115. Purified SirT5, succinyl-peptide AMC, trypsin-coupled fluorescence. inhibition, % at 15 µM. 330,000 compounds, 1.1% hits. Q9NXA8; in the data active = inhibition above about 15%; inconclusive = no clear call, values can overlap the other calls
Target sequence (Q9NXA8 whole entry, looked up): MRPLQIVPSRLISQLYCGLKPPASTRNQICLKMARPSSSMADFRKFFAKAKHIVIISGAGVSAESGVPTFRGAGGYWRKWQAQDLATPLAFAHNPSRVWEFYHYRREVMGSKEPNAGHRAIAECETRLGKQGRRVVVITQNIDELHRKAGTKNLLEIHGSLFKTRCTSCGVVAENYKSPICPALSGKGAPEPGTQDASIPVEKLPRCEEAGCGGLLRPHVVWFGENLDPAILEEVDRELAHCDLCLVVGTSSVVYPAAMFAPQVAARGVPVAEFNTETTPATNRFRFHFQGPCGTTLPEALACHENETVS
Numbers stand for hits; n = inactive; u = inconclusive; x = not tested or not shown; ! = not active in a repeat. The list is not random: actives were taken first. Their share in the collection is about 2.9%.

SMILES | E-selectin induc | DENV2 CPE | SIRT5 block
C[C@@H]1CN([C@H](C)CO)C(=O)c2cc(NS(=O)(=O)c3ccc(Cl)cc3)ccc2O[C@@H]1CN(C)Cc1ccc(-c2ccccc2)cc1 | n | n | 29.9
C[C@H](CO)N1C[C@H](C)[C@H](CN(C)Cc2ccccc2)Oc2ccc(NC(=O)Nc3cccc4ccccc34)cc2CC1=O | n | n | n
FC(F)Oc1ccccc1/C=N/n1cnc2ccccc21 | x | n | n
CC1=CCC[C@H]2[C@H](C1)C(=O)C[C@@H](C)[C@]2(C)CC/C(=C/CO)CO | x | 24 | n
COc1cc(/C=C(/C(=O)O)c2ccc(-c3ccccc3)cc2)cc(OC)c1OC | n | n | n
CN(C)C(=O)c1ccc(Nc2ncnc3sc4c(c23)CCCCC4)cc1 | x | n | n
CC(=O)c1ccc2c(c1)CCN2 | n | n | n
O=C(C[C@@H]1C[C@@H]2c3cc(NC(=O)c4ccc5c(c4)OCO5)ccc3O[C@@H]2[C@@H](CO)O1)NC1CCCC1 | n | 34 | n
Cc1nc(N2CCOCC2)c2c3c(sc2n1)CCC3 | n | n | n
C[C@@H]1CN([C@@H](C)CO)C(=O)CCCn2nncc2CO[C@H]1CN(C)Cc1ccc(-c2ccccc2)cc1 | n | n | n
C[C@@H]1CN([C@@H](C)CO)C(=O)c2cc(NS(=O)(=O)c3cn(C)cn3)ccc2O[C@H]1CN(C)C(=O)Nc1ccc(F)cc1 | 86.5 | x | x
C[C@@H]1CN([C@H](C)CO)C(=O)c2cc(NS(=O)(=O)c3ccccc3)ccc2O[C@@H](C)CCCCO[C@@H]1CN(C)Cc1ccc(C(F)(F)F)cc1 | n | n | n
C[C@@H]1CC[C@@]23COC(=O)C2=CCC[C@@H]3[C@@]1(C)CC/C(=C/CO)CO | x | n | n
COc1c(C)cc(C(=O)C2CCCN(S(=O)(=O)N(C)C)C2)cc1C (stereo not drawn) | x | n | n
CO[C@@H]1CN(C)C(=O)c2ccc(NC(=O)c3ccc4c(c3)OCO4)cc2OC[C@@H](C)N(CCC(F)(F)F)C[C@H]1C | n | n | n
COc1ccccc1-c1ccc([C@@H]2[C@H](CO)N3CCCCN(Cc4ccncc4)C[C@@H]23)cc1 | n | n | n
CC(OC(=O)c1ccc(Cl)cc1)C(=O)NCC1CCCCC1 (stereo not drawn) | n | n | n
CC(C)CC(NC(=O)C1CCC(C)CC1)C(=O)Nc1ccc2c(c1)OCCO2 (stereo not drawn) | n | n | x
Cc1ccc(S(=O)(=O)N2CCOCC2)cc1NC(=O)Cn1cc(C(F)(F)F)cc(Cl)c1=O | n | x | x
CC1C(=O)N(Cc2cn(CCC3OCCCO3)nn2)CCS(=O)(=O)N1Cc1ccc(-c2ccc(F)nc2)cc1 (stereo not drawn) | n | n | n
Cc1ccccc1S(=O)(=O)NCC[C@@H]1CC[C@@H](NC(=O)C2CCCCC2)[C@@H](CO)O1 | n | 27 | n
COC(=O)c1ccc2c(c1)NC(=O)CS2 | n | n | n
O=[N+]([O-])c1cccc(COc2ccc(CN3CCCCC3)cc2)c1 | n | n | x
Cc1ccc(C)c(N2CCN(C(=O)c3ccc(Cl)c(NC4=NC5CS(=O)(=O)CC5S4)c3)CC2)c1 (stereo not drawn) | n | 28.0 | n
Cc1noc(C)c1NC(=O)Nc1ccc2c(c1)C(=O)N([C@@H](C)CO)C[C@@H](C)[C@H](CN(C)C(=O)NC1CCCCC1)O2 | n | n | n
SMILES | E-selectin induc | DENV2 CPE | SIRT5 block
O=C(CN1CCOCC1)N1CCCCN2[C@H](CO)[C@@H](c3ccc(C#Cc4ccccc4F)cc3)[C@H]2C1 | n | 27 | n
N#CCCN(C(=O)COC(=O)c1ccc2c(c1)NC(=O)CS2)c1ccc2c(c1)OCCO2 | x | x | 37
COc1ccc(S(=O)(=O)Nc2ccc3c(c2)C(=O)N([C@H](C)CO)C[C@H](C)[C@H](CN(C)C(=O)Nc2ccc(C(F)(F)F)cc2)OCCCC[C@H](C)O3)cc1 | n | 75.7 | n
COc1ccc(C(=O)C=Cc2cccs2)c(O)c1 | n | n | n
C[C@H]1CN([C@@H](C)CO)C(=O)c2cccc(NC(=O)c3ccc(-c4nccs4)cc3)c2O[C@@H]1CN(C)Cc1ccc(-c2ccccc2)cc1 | n | 75 | n
Cc1ccc(S(=O)(=O)N(C)[C@H]2C[C@H]3c4[nH]c5ccccc5c4CCN3C[C@H]2[C@H](C)O)cc1 | n | n | n
COc1ccc(S(=O)(=O)Nc2ccc3c(c2)C(=O)N([C@H](C)CO)C[C@@H](C)[C@H](CN(C)C(=O)Nc2ccc(F)cc2)OCCCC[C@@H](C)O3)cc1 | n | u | 15.4
COc1ccc([C@@H]2CC=C(C(=O)O)[C@H](c3cccc(Cl)c3)N2S(=O)(=O)c2ccc(C)cc2)cc1OC | n | n | n
Cc1ccc(-c2ccc3c(c2)O[C@@H](CN(C)C(=O)Nc2ccc(F)cc2)[C@@H](C)CN([C@@H](C)CO)S3(=O)=O)cc1 | n | 30 | n
Oc1ccc2ccccc2c1C=Nc1ccccc1Br | n | n | n
CCOC(=O)c1ccsc1NC(=O)CCS(=O)(=O)c1ccccc1 | n | n | n
Cc1csc(NC(=O)c2ccc(N3CCCC3=O)cc2)n1 | x | n | n
CCOc1ccc(Oc2nc(NCC(C)C)nc(OC)n2)nn1 | n | 36 | n
Cc1cc(C(=O)Nc2cccc3c2O[C@H](CN(C)C)[C@@H](C)CN([C@H](C)CO)C3=O)n(C)n1 | n | n | x
c1ccc(-c2nc(-c3cccs3)[nH]c2-c2ccccc2)cc1 | x | n | 15
C=CCN1C(=O)c2ccccc2Sc2ccc(C(=O)NCC(OC)OC)cc21 | n | 29 | n
COc1ccc(-c2ccc(C3[C@H]4CNC[C@@H]3N4C(=O)Nc3ccccc3F)cc2)cc1 (stereo partly drawn) | n | 25.9! | n
COc1ccccc1S(=O)(=O)N1[C@@H]2CNC[C@H]1C2c1ccc(/C=C/c2ccccc2)cc1 (stereo partly drawn) | n | n | n
C[C@@H]1CN([C@H](C)CO)S(=O)(=O)c2ccc(C#Cc3ccccc3)cc2O[C@@H]1CN(C)CC1CC1 | n | n | n
COCCNC(=O)C(c1ccc(F)cc1)N(Cc1ccco1)C(=O)CCC(=O)Nc1ccccn1 (stereo not drawn) | x | n | n
COc1ccc(NC(=O)CCNC(=O)N2CC(=O)Nc3ccccc32)c(OC)c1 | n | n | n
O=C(CCNC(=O)N1CC(=O)Nc2ccccc21)NCCc1ccc(Cl)cc1 | n | n | x
Cn1c(SCC(=O)Nc2ccccc2-c2ccccc2)nnc1-c1ccco1 | x | n | n
CC(=O)N(C)C[C@H]1Oc2ncc(C#Cc3ccccc3)cc2C(=O)N([C@H](C)CO)C[C@H]1C | n | 48 | n
O=C(C[C@@H]1CC[C@H](NC(=O)CC2CC2)[C@H](CO)O1)NCc1ccc(-c2ccccc2)cc1 | n | n | n
SMILES | E-selectin induc | DENV2 CPE | SIRT5 block
CNc1ccccc1C(=O)OCC(=O)c1ccc(F)cc1 | x | n | n
c1nc(N2CCCCC2)c2[nH]cnc2n1 | n | n | x
C[C@H]1COc2cc(NCCO)ccc2S(=O)(=O)N1 | n | n | 19.1
Cc1ccc(C(=O)/C=C/c2cc(C#N)n(C)c2C)cc1 | n | n | 22
CN(CC(=O)Nc1ccc(Cl)c(C(F)(F)F)c1)C(=O)c1cc(=O)[nH]c2ccccc12 | x | n | n
O=C(C[C@@H]1CC[C@H](NC(=O)NC2CCCCC2)[C@@H](CO)O1)NCc1ccc(F)cc1 | n | n | n
COc1ccc(NC(=O)N(C)C[C@@H]2Oc3ccc(NC(=O)NC4CCCCC4)cc3C(=O)N([C@@H](C)CO)C[C@@H]2C)cc1 | n | n | n
COc1cc(NC(=S)NCc2cccnc2)cc(OC)c1OC | 27 | n | n
CC(C)(C)[C@@H]1C=C(C(=O)N2CCCCCCC2)O[C@H](OCCCCO)C1 | x | n | n
c1ccc(-c2ccccc2OCCOCCN2CCc3ccccc3C2)cc1 | x | n | n
O=C(CCc1ccccc1)NNC(=O)Nc1ccccc1 | x | n | n
COc1ccc(-c2cn(CC[C@@H]3CC[C@H](NC(=O)Nc4ccc(F)cc4)[C@@H](CO)O3)nn2)cc1 | n | 50 | n
